Experimental data taken from ChEMBL document CHEMBL4229382, “Phenylthiazoles with tert-Butyl side chain: Metabolically stable with anti-biofilm activity” (Eur J Med Chem, 2018).
Values after ≈ are worked out from the molar mass of the structure shown. Active and inactive are the calls of the source. No cut-off for these calls is given here.

Columns and labels:
[1] = test system: Staphylococcus aureus; test: Antibacterial activity against methicillin-resistant Staphylococcus aureus 2658 RCMB after 18 hrs by broth microdilution assay; assay type: functional
Procedure, shortened: (§1)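 Broth microdilution: inoculum from 0.5 McFarland suspension diluted to about 5 × 10^5 CFU/mL. Media were cation-adjusted Mueller-Hinton broth for staphylococci, brain heart infusion for E. faecium, and tryptone soya broth for E. faecalis, S. pneumoniae and L. monocytogenes.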

[2] = test system: Enterococcus faecalis; test: Antibacterial activity against vancomycin-resistant Enterococcus faecalis ATCC 51299 after 18 hrs by broth microdilution assay; assay type: functional; conditions: ATCC 51299, 18 h; procedure, shortened: as §1
[3] = test system: Staphylococcus aureus; test: Antibacterial activity against methicillin-sensitive Staphylococcus aureus ATCC 6538 after 18 hrs by broth microdilution assay; assay type: functional; conditions: ATCC 6538, 18 h; procedure, shortened: as §1
[4] = test system: Staphylococcus aureus; test: Antibacterial activity against methicillin-sensitive Staphylococcus aureus NRS107 after 18 hrs by broth microdilution assay; assay type: functional; conditions: NRS107, 18 h; procedure, shortened: as §1
[5] = test system: Streptococcus pneumoniae; test: Antibacterial activity against methicillin-resistant Streptococcus pneumoniae ATCC 700677 after 18 hrs by broth microdilution assay; assay type: functional; conditions: ATCC 700677, 18 h; procedure, shortened: as §1
[6] = test system: Staphylococcus aureus; test: Antibacterial activity against methicillin-resistant Staphylococcus aureus NRS123 USA400 assessed as reduction in bacterial growth after 2 to 4 hrs by time kill assay; assay type: functional, organism-based
Procedure, shortened: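 Samples taken at 0, 2, 4, 6, 8, 12 and 24 h were serially diluted in PBS, plated on TSA and incubated ≥18 h for viable CFU/mL. DMSO was the negative control; two independent experiments.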

[7] = test system: Caco-2; test: Cytotoxicity against human Caco2 cells at 32 ug/ml after 2 hrs by MTS assay; assay type: cell-based; conditions: caco-2, 2 h
Procedure, shortened: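 Caco-2 cells grown in DMEM with 20% FBS, non-essential amino acids and penicillin-streptomycin, 37 °C, 5% CO2; exposed in triplicate to compounds (16, 32, 64 µg/mL) for 2 h; MTS added, 4 h further incubation, OD490 read; viability as percent of DMSO-treated controls; two independent experiments.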

[8] = Terminal phase volume of distribution at steady state in Sprague-Dawley rat at 5 uM, iv administered as bolus dose by LC-MS/MS analysis; assay type: ADME, organism-based; conditions: in vivo, read-out: Vbeta
Procedure, shortened: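 Male naïve Sprague–Dawley rats (n = 3) given tail-vein IV bolus of a 5 µM solution; blood taken into EDTA-K2 over 12 h; plasma protein-precipitated with acetonitrile and measured by LC/MS/MS; parameters from two-compartmental analysis.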

[9] = test system: Enterococcus faecalis; test: Bactericidal activity against vancomycin-resistant Enterococcus faecalis ATCC 51299 incubated fo 18 hrs followed by re-plating on tryptic soy agar plates at 37 degC for 18 hrs by broth microdilution assay; assay type: functional; conditions: ATCC 51299, 18 h
[10] = test system: Streptococcus pneumoniae; test: Bactericidal activity against cephalosporin-resistant Streptococcus pneumoniae ATCC 51916 incubated fo 18 hrs followed by re-plating on tryptic soy agar plates at 37 degC for 18 hrs by broth microdilution assay; assay type: functional; conditions: ATCC 51916, 18 h
[11] = test system: Streptococcus pneumoniae; test: Bactericidal activity against methicillin-resistant Streptococcus pneumoniae ATCC 700677 incubated fo 18 hrs followed by re-plating on tryptic soy agar plates at 37 degC for 18 hrs by broth microdilution assay; assay type: functional; conditions: ATCC 700677, 18 h
[12] = Safety index, ratio of cytotoxicity against human Caco2 cells at 32 ug/ml after 2 hrs by MTS assay to antibacterial activity against methicillin-resistant Staphylococcus aureus; assay type: toxicity, cell-based; conditions: Caco-2 cells
[13] = test system: Staphylococcus aureus; test: Inhibition of biofilm formation in methicillin-resistant Staphylococcus aureus NRS384 USA300 after 24 hrs by crystal violet staining-based spectrophotometric analysis
[14] = test system: Staphylococcus aureus; test: Antibacterial activity against methicillin-resistant Staphylococcus aureus NRS123 USA400 assessed as change in MIC after 14 serial passages by broth microdilution assay
[15] = test system: Staphylococcus aureus; test: Inhibition of biofilm formation in methicillin-resistant Staphylococcus aureus NRS384 USA300 at 1 time MIC after 24 hrs by crystal violet staining-based spectrophotometric analysis relative to control; design: scale not given: the % may be the effect or the level left
[16] = test system: Staphylococcus aureus; test: Inhibition of biofilm formation in methicillin-resistant Staphylococcus aureus NRS384 USA300 at 2 times MIC after 24 hrs by crystal violet staining-based spectrophotometric analysis relative to control; design: scale not given: the % may be the effect or the level left
[17] = test system: Enterococcus faecium; test: Bactericidal activity against vancomycin-resistant Enterococcus faecium ATCC 700221 incubated fo 18 hrs followed by re-plating on tryptic soy agar plates at 37 degC for 18 hrs by broth microdilution assay; conditions: ATCC 700221, 18 h
[18] = test system: Enterococcus faecium; test: Antibacterial activity against vancomycin-resistant Enterococcus faecium ATCC 700221 after 18 hrs by broth microdilution assay; assay type: functional; conditions: ATCC 700221, 18 h; procedure, shortened: as §1
[19] = test system: Staphylococcus aureus; test: Bactericidal activity against vancomycin-resistant Staphylococcus aureus VRS10 incubated fo 18 hrs followed by re-plating on tryptic soy agar plates at 37 degC for 18 hrs by broth microdilution assay; assay type: functional; conditions: VRS10, 18 h

| SMILES | MIC [1] [µg/mL] | MIC [2] [µg/mL] | MIC [3] [µg/mL] | MIC [4] [µg/mL] | MIC [5] [µg/mL] | Activity [6] | Activity [7] | Vd at 5 µM [8] [L] | MBC [9] [µg/mL] | MBC [10] [µg/mL] | MBC [11] [µg/mL] | selectivity ratio at 2 h, 32 ug/ml [12] | inhibition [13] | Ratio [14] | Activity [15] [%] | Activity [16] [%] | MBC [17] [µg/mL] | MIC [18] [µg/mL] | MBC [19] [µg/mL] |
| --- | --- | --- | --- | --- | --- | --- | --- | --- | --- | --- | --- | --- | --- | --- | --- | --- | --- | --- | --- |
| Cc1nc(-c2ccc(C(C)(C)C)cc2)sc1-c1ccnc(NCCN)n1 | 1.17 (≈ 3.18 µM) | 16 (≈ 43.5 µM) | 4 (≈ 10.9 µM) | 4 (≈ 10.9 µM) | 2 (≈ 5.44 µM) | Active | Non-Toxic | 16.4 | 16 (≈ 43.5 µM) | 16 (≈ 43.5 µM) | 16 (≈ 43.5 µM) | 8 to 30 | Dose-dependent effect | 1 | 28 | 64 | 8 (≈ 21.8 µM) | – | – |
| CN[C@H](CC(C)C)C(=O)N[C@H]1C(=O)N[C@@H](CC(N)=O)C(=O)N[C@H]2C(=O)N[C@H]3C(=O)N[C@H](C(=O)N[C@H](C(=O)O)c4cc(O)cc(O)c4-c4cc3ccc4O)[C@H](O)c3ccc(c(Cl)c3)Oc3cc2cc(c3O[C@@H]2O[C@H](CO)[C@@H](O)[C@H](O)[C@H]2O[C@H]2C[C@](C)(N)[C@H](O)[C@H](C)O2)Oc2ccc(cc2Cl)[C@H]1O [VANCOMYCIN] | – | – | – | – | – | – | – | – | 64 (≈ 44.2 µM) | – | – | – | – | – | 3 | – | > 64 | > 64 | > 64 |
